Compound activity as filed in PubChem.
GASC-1 inh: inhibitors of GASC-1 histone demethylase, primary screen, biochemical, fluorescence, DELFIA europium; inhibition, % at 2.35 µM; 330,000 compounds, 0.069% hits; AID 2099, 2009; Lysine-specific demethylase 4C (Homo sapiens), Q9H3R0; GST-JMJD2C(1-420) H3K9me3 demethylation;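 active = more than half of a compound's replicate wells show inhibition beyond 50%, single wells judged on their own value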;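 note: signal counts dimethyl H3K9 product captured on neutravidin plate; 0% = median of DMSO wells and 100% = 0.3 times that DMSO median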
Target sequence (Q9H3R0 1-420 limits assumed): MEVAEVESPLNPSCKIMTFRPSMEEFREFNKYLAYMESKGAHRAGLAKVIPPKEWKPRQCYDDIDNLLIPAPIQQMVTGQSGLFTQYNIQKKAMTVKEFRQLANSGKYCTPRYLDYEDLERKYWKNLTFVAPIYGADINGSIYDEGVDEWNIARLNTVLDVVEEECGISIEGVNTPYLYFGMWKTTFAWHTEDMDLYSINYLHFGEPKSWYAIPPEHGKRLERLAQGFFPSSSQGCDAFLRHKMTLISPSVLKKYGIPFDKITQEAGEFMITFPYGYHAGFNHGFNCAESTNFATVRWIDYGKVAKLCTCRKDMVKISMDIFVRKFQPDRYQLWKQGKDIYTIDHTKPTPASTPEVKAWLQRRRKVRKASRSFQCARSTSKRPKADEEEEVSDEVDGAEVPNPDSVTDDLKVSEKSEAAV
Hep lipid drop: inhibitors of hepatocyte lipid droplet formation, primary screen, imaging, high-throughput imaging, BODIPY stain; AML12 mouse hepatocytes, oleate lipid droplets; 240,000 compounds, 0.4% hits; inhibition, % at 6.5 µM;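 active = lipid droplet intensity inhibited by at least 50%, with more than 500 cells counted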
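Test system: AML12 mouse liver cells; schedule: overnight exposure; technique: high-content imaging of BODIPY-stained droplets and DAPI nuclei; read-out: % inhibition of corrected integrated BODIPY droplet signal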
aDG glyco act: activators of alpha-DG glycosylation, primary screen, uHTS, Pro5-aDG cells, AlphaScreen. alpha-DG glycosylation AlphaScreen (IIH6); 0% Pro5, 100% B10-LARGE cell signal. activation, % at 10 µM. 360,000 compounds, 0.22% hits. AID 624168, 2012;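 active = activation of at least 8% versus controls, or a plate z-score of at least 8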;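 note: Pro5 are CHO cells carrying HIG-tagged alpha-DG that lacks glycosylation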
NR3A LBD binder: binders of NR3A ligand-binding domain, primary screen, biophysical, differential scanning fluorimetry, uHTS; Glutamate receptor ionotropic, NMDA 3A (GRIN3A) ligand-binding domain; NR3A LBD differential scanning fluorimetry, Tm shift; 0% = protein alone, 100% = glycine-bound protein; Tm shift relative to glycine control, % at 25 µM; 340,000 compounds, 2.5% hits; AID 1259313, 2017;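 active = melting temperature shift of at least 10% of the positive control shift, at one fixed dose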
GC-B act: human GC-B receptor activators, primary screen, HEK293 GC-B cells, cGMP TR-FRET, EC30 CNP | Atrial natriuretic peptide receptor 2 (Homo sapiens), P20594 | 370,000 compounds, 0.11% hits | 0% at EC30 CNP, 100% saturating CNP | activation, % at 10 µM;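 active = activation at 10 µM reaching about 35% in either raw or pattern-adjusted values, limit read from the data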
NPR1 activator: GC-A stimulated cGMP production enhancers – HEK293 GC-A cells, cGMP TR-FRET, EC30 ANP, primary screen; activation, % at 10 µM; 0% at EC30 ANP, 100% saturating ANP; 370,000 compounds, 0.14% hits; Atrial natriuretic peptide receptor 1 (Homo sapiens), P16066; in the data active = activation above about 40%
* hit, by the source's call; ? = inconclusive; . = no result shown. A selection: hits, their analogues and other compounds. The true share with any hit is near 3%.

SMILES | GASC-1 inh | Hep lipid drop | aDG glyco act | NR3A LBD binder | GC-B act | NPR1 activator
CCOC(=O)C1=C(C(=O)OCC)C2N(Cc3ccc(Br)cc3)c3ccccc3[C@@]23C[C@@H](C(=O)OC)N(S(=O)(=O)c2ccc(OC)cc2)C3=N1 (stereo partly drawn) | . | . | . | . | 11 | 2
COc1ccc2oc(C(=O)Nc3nc4ccc(S(C)(=O)=O)cc4s3)c(C)c2c1 | 1 | . | 1 | 19* | 6 | 0
CCN(CC)C(=O)C1=C(C)N(CCCOC)C(=O)C(CC(=O)NCCN2CCOCC2)C1 (stereo not drawn) | . | . | 0 | . | -1 | 3
C=CCC[C@@H](Cc1ccc(F)cc1)C(=O)OCCNC(=O)[C@@H](CC=C)CC(=O)N[C@@H](CO)Cc1ccccc1 | -5 | . | 0 | 23* | -1 | 6
O=C(O)c1cccc2c1C(=O)c1ccc(-c3ccc(F)cc3OCc3ccccc3)cc1S2(=O)=O | 6 | . | 0 | 13* | . | .
Cc1cccc(C)c1NC(=O)CCc1nnc2ccc(N3CCCC3)nn12 | -4 | 8 | 0 | 6 | -1 | -1
Cc1ccc(C(=O)Nc2nnc(-c3ccc(C(C)(C)C)cc3)s2)cc1 | -63 | . | 0 | 10* | 5 | 13
Cc1cccc(OCC(=O)Nc2ccc3c(c2)OCO3)c1C | -10 | . | 0 | 23* | 3 | 0
Cc1cc2c(cc1C)CSC(c1ccc3ccccc3c1O)SC2 | 5 | 8 | 0 | 15* | -2 | -4
COc1ccc(-c2csc3ncnc(N4CCN(c5ccccc5)CC4)c23)cc1 | -43 | -11 | 0 | -5 | -7 | -11
CC(C)CN1C(=O)[C@]2(CC(=O)N(C)C2c2ccccc2)c2cc(-n3cc(-c4ccccc4)nn3)ccc21 (stereo partly drawn) | . | . | . | . | 3 | 5
O=C(CCN1CCOCC1)c1ccc(Br)cc1 | 8 | 1 | 1 | 1 | -6 | 32
CCc1nnc(NC(=O)CSc2ccc(-c3ccc(-n4cccn4)cc3)nn2)s1 | -3 | . | 0 | 35* | -2 | -1
C/C(=N\N=C(/N)SC1CC(=O)N(c2ccc(Cl)cc2)C1=O)c1cccs1 (stereo not drawn) | 1 | 0 | 0 | 18* | -6 | -6
O=C(O)COc1ccccc1/C=N/Nc1ccc(S(=O)(=O)Nc2ccc(Cl)cc2)cc1[N+](=O)[O-] | -5 | -4 | 0 | 10* | -6 | 1
O=C(COC(=O)[C@@H]1CCCN1S(=O)(=O)c1ccc(Cl)cc1)NC12CC3CC(CC(C3)C1)C2 | -9 | 18 | 0 | -2 | 4 | -1
C=CCn1c(N)c(C(=O)NCC2CCCO2)c2nc3ccccc3nc21 (stereo not drawn) | 14 | . | 0 | -1 | 19 | 32
CS(=O)(=O)N1CCC[C@]2(CC[C@@H](CCC#N)O2)C1 | . | . | . | . | -7 | 3
O=C(N=Nc1c(O)[nH]c2ccc([N+](=O)[O-])cc12)c1ccccc1Cl | -3 | 2 | 0 | -5 | -7 | -4
O=C1COC(c2ccccc2)C2CCCCN12 (stereo not drawn) | 14 | -3 | 0 | 16* | 3 | 3
CCOC(=O)c1sc(NC(=O)CSc2nccn2C)nc1C | 18 | -1 | 0 | 13* | 2 | 0
O=C(NNc1c2ccccc2nc2ccccc12)c1cccc(O)c1 | 5 | -7 | 0 | -1 | -2 | 11
O=C(/C=C/c1ccccc1[N+](=O)[O-])Nc1ccccc1 | -5 | 11 | 0 | 6 | -3 | 3
CCCN1C(=O)/C(=C\C=C2/Sc3ccccc3N2CC)SC1=S | . | 21 | . | . | . | .
Cc1cc(Cl)ccc1OCC(=O)Nc1ccccc1NS(=O)(=O)c1cccs1 | 41 | -23 | 0 | 14* | -1 | 5
SMILES | GASC-1 inh | Hep lipid drop | aDG glyco act | NR3A LBD binder | GC-B act | NPR1 activator
CC(=O)Nc1cc([N+](=O)[O-])ccc1N1CCOCC1 | 5 | 0 | 0 | -3 | 6 | 7
COc1ccc2[nH]c(C(=O)Nc3ccc(C)c(F)c3)cc2c1 | -7 | 18 | 0 | 7 | -2 | -3
Cc1ccc(C(=O)Nc2cccc(C(=O)N/N=C/c3ccc(O)cc3)c2)cc1 | -1 | -5 | 1 | 11* | -5 | -2
CC(C)=CCC/C(C)=C/CN1CC(=O)N2[C@H](C[C@@]3(n4ccc5ccccc54)c4ccccc4N(S(=O)(=O)c4ccccc4)[C@@H]23)C1=O | . | . | . | . | 6 | -4
CN1C(=O)c2cc(NC(=O)Nc3ccccc3)ccc2OC[C@H]2O[C@@H](CC(=O)NC3CCC3)CC[C@@H]21 | . | . | . | . | -4 | 3
COc1ccccc1-n1c(SCC(=O)NC2CCS(=O)(=O)C2)nc2cc([N+](=O)[O-])ccc21 (stereo not drawn) | 5 | -7 | 0 | 0 | -3 | -2
O=C(OC1CC2CCC(C1)[N+]21CCCC1)C(O)(c1ccccc1)c1ccccc1 (stereo not drawn) | . | . | . | . | 4 | 1
CC(C)n1c(O)c(/C=C2\C=NN=C2c2ccccc2)sc1=S | ? | 1 | 0 | 11* | -8 | -9
CCCn1c(=O)cc(N)n(-c2ccc(OC(F)(F)F)cc2)c1=O | 12 | . | 0 | 1 | 4 | 4
Cc1nc(-c2ccc(Cl)cc2)sc1C(=O)NNC(=O)C(C)C | -7 | 5 | 0 | -2 | 2 | 43*
Cc1ccc(NC(=O)CSc2nc3ccc(Nc4nc(N5CCOCC5)nc(N5CCOCC5)n4)cc3s2)cc1 | -4 | 39 | -1 | 15* | 0 | 0
Cc1ccc(Oc2ccc(NS(=O)(=O)c3cccc(C(=O)O)c3)cc2)cc1 | 1 | . | 0 | -35 | 2 | 2
O=C(CC1S/C(=N\S(=O)(=O)c2ccccc2)N(c2ccccc2)C1=O)Nc1ccc(F)cc1 (stereo not drawn) | 7 | 0 | 0 | 10* | 0 | -2
O=[N+]([O-])c1cccc(-c2ccc(/C=N/NC(=S)Nc3cccc(F)c3)o2)c1 | -6 | 15 | 0 | 28* | -8 | 1
CCOC(=O)N1CCN(C(=O)C[C@H]2C[C@@]3(C(=O)OCC)CCCC4=C3N(CCC4)C2=O)CC1 | . | . | . | . | 2 | 0
CCOC(=O)c1ccc(NC(=O)CSc2nnc(NC(=O)c3ccc(S(=O)(=O)N4CCOCC4)cc3)s2)cc1 | 22 | 3 | 0 | 37* | -3 | 2
c1ccc2cc(N3CCCCC3)ccc2c1 | . | . | 0 | -9 | -2 | -2
O=[N+]([O-])c1cccc(S(=O)(=O)Nc2ccc(-c3ccc(N4CCOCC4)nn3)cc2)c1 | -3 | . | 0 | 3 | -2 | -3
